Data from publication PMC6044781 (ACS Omega, 2017).
Read-outs that look alike come from different tables or passages of the source.

Legend:
[1] = test system: h-telo 22-mer quadruplex (DNA, G4) AGGGTTAGGGTTAGGGTTAGGG; assay: ITC; conditions: 25 mM KCl; 10 mM sodium cacodylate, 0.5 mM EDTA, pH 7.0, 25 °C
[2] = test system: h-telo 12-mer quadruplex (DNA, G4) TAGGGTTAGGGT; assay: ITC; conditions: 25 mM KCl; 10 mM sodium cacodylate, 0.5 mM EDTA, pH 7.0, 25 °C
[3] = test system: F22T (5′-fluorescein-AGGGTTAGGGTTAGGGTTAGGG-3′-TAMRA) G-quadruplex; assay: FRET melting assay, F22T; assay type: binding, human; conditions: 2 μM ligand; for ΔTm F22T: no competitor; for ΔTm F22TComp22: with competitor complementary strand Compl 22
Procedure, shortened: (§1)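 Dual-labelled oligos (5′-fluorescein/3′-TAMRA) at 0.25 μM in 10 mM sodium cacodylate, 0.5 mM EDTA, 25 mM KCl, pH 7.0, with or without 2 μM test compound. For competitor runs, each oligo was preincubated 24 h at 25 °C with 2 μM unlabelled complementary strand. Excitation 480 nm, emission 520 nm, read at 1 °C steps from 25 to 95 °C with 60 s equilibration per reading. ΔTm is the average of three determinations.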

[4] = test system: F12T (5′-fluorescein-TAGGGTTAGGGT-3′-TAMRA) G-quadruplex; assay: FRET melting assay, F12T; assay type: binding, human; conditions: 2 μM ligand; for ΔTm F12T: no competitor; for ΔTm F12TComp12: with competitor complementary strand Compl 12
Procedure, shortened: as §1

h-telo 22-mer quadruplex [5] = assay: ITC with h-telo 22-mer quadruplex; assay type: binding, human; conditions: for binding equilibrium constants from microcalorimetry: h-telo 22-mer quadruplex; for binding constant Ka × 10^6: h-telo 22-mer, 25 °C
Procedure, shortened: (§2)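 Isothermal titration calorimetry at 25 °C in cacodylate/EDTA/KCl buffer, pH 7.0; solutions degassed under vacuum (160 mbar, 10 min). Test compound at 4 × 10^-4 M was injected in 5–10 μL aliquots (20 s each, 240 s apart, 60 s initial delay, 381 rpm) into DNA: 22-mer and 26-mer duplex at 1.0 × 10^-5 M, 12-mer at 0.5 × 10^-5 M. Dilution heat was subtracted and data fitted to a single-site model. Ka is mean ± SD of three runs.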

h-telo 12-mer quadruplex = assay: ITC with h-telo 12-mer quadruplex; assay type: binding, human; conditions: 25 °C, BMSG-SH-3: first line of two
Procedure, shortened: as §2

duplex DNA 26-mer [6] = assay: ITC with duplex DNA 26-mer; assay type: binding; conditions: for binding constant Ka × 10^6: duplex DNA 26-mer, 25 °C
Procedure, shortened: as §2

h-telo 22-mer quadruplex [7] = assay: SPR with h-telo 22-mer; assay type: binding, human; conditions: for KA: h-telo 22-mer, 25 °C, error ±15%; for KA h-telo 22/KA dsDNA: selectivity 22-mer quadruplex over DNA duplex, SPR
Procedure, shortened: (§3)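 Surface plasmon resonance on streptavidin chips carrying 5′-biotin-T9-linked 22-mer telomeric or 26-mer duplex DNA, annealed at 95 °C and slowly cooled in 10 mM HEPES, 100 mM KCl, 0.005% IGEPAL, pH 7.4. Surfaces equilibrated 2 h at 20 μL/min, 25 °C. Test compound (1.0 × 10^-9 to 10^-6 M) injected for 300 s in random order; regeneration with 1 M NaCl in 50 mM NaOH. Sensorgrams fitted to a two-site model. Selectivity is the ratio of G4 to duplex binding constants. Triplicate runs, mean ± SEM.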

duplex DNA 26-mer [8] = assay: SPR with duplex DNA 26-mer; assay type: binding; conditions: 25 °C, error ±15%
Procedure, shortened: as §3

[9] = test system: telomerase (from A549 cells); assay: TRAP-Lig assay; assay type: biochemical, human; conditions: read-out: TRAP assay IC50; telomerase inhibition, ligand 1–50 μM
A549 cells = assay: MTT cell survival assay, A549; assay type: cell-based; conditions: Homo sapiens
Procedure, shortened: (§4)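 MTT survival assay: cells treated with increasing concentrations of test compound for 48 or 72 h at 37 °C. Medium was then replaced with fresh medium containing MTT for 4 h, formazan dissolved in DMSO, and absorbance read at 570 nm. IC50 determined at each time point.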

HeLa cells [10] = assay: MTT cell survival assay, HeLa; assay type: cell-based; conditions: Homo sapiens
Procedure, shortened: as §4

HEK 293T cells = assay: MTT cell survival assay, HEK 293T; assay type: cell-based; conditions: Homo sapiens
Procedure, shortened: as §4

HeLa cells [11] = assay: Cell cycle analysis by flow cytometry; assay type: cell-based, human; conditions: 1 μM, 24 h; for G2/M phase arrest (G2): control 7.6%
HeLa cells [12] = assay: Annexin V-FITC/PI apoptosis assay; assay type: cell-based, human; conditions: 1 μM, 24 h
Procedure, shortened: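 HeLa cells seeded at 2 × 10^5 per 60 mm plate and treated with test compound at 1 μM. After 24 h, cells were harvested, washed twice in PBS and resuspended at 1 × 10^6 cells/mL in kit buffer. Annexin V-FITC/PI staining for 15 min in the dark at room temperature; Annexin V–FITC labelling quantified. Values are mean ± SEM.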

[13] = test system: 26-mer duplex DNA (DNA, duplex) CAATCGGATCGAATTCGATCCGATTG; assay: ITC; conditions: 25 mM KCl; 10 mM sodium cacodylate, 0.5 mM EDTA, pH 7.0, 25 °C
[14] = A549, 48 h, read-out: IC50 at 48 h
[15] = A549, 72 h, read-out: IC50 at 72 h

| SMILES | Ka [1] | Ka [2] | ΔTm F22T [3] [°C] | ΔTm F22TComp22 [3] [°C] | ΔTm F12T [4] [°C] | ΔTm F12TComp12 [4] [°C] | binding equilibrium constants from microcalorimetry (h-telo 22-mer quadruplex [5]) [µM] | binding constant Ka × 10^6 (h-telo 22-mer quadruplex [5]) | binding constant Ka × 10^6 (h-telo 12-mer quadruplex) | binding constant Ka × 10^6 (duplex DNA 26-mer [6]) | KA (h-telo 22-mer quadruplex [7]) | KA h-telo 22/KA dsDNA (h-telo 22-mer quadruplex [7]) | KA (duplex DNA 26-mer [8]) | Kd (duplex DNA 26-mer [8]) [µM] | IC50 [9] [µM] | IC50 (A549 cells; [14]) [µM] | IC50 (A549 cells; [15]) [µM] | IC50 (HeLa cells [10]; 48 h, read-out: IC50 at 48 h) [µM] | IC50 (HeLa cells [10]; 72 h, read-out: IC50 at 72 h) [µM] | IC50 (HEK 293T cells; 48 h, read-out: IC50 at 48 h) [µM] | also measured |
| --- | --- | --- | --- | --- | --- | --- | --- | --- | --- | --- | --- | --- | --- | --- | --- | --- | --- | --- | --- | --- | --- |
| CN1CCN(CCCN2C(=O)c3ccc4c5c(ccc(c35)C2=O)C(=O)N(CCCN2CCN(C)CC2)C4=O)CC1 [ALI-C3, 2,7-Bis(3-(4-methylpiperazin-1-yl)propyl)benzo[lmn][3,8]phenanthroline-1,3,6,8 (2H,7H)tetraone] | 6.35 ± 0.26 × 10^6 M^-1 | 0.61 ± 1.82 × 10^6 M^-1 | 9 ± 1.2 | 11 ± 0.6 | 5 ± 0.8 | 7 ± 0.5 | 6.35 | 6.35 ± 0.26 10^6 M^–1 | 0.61 ± 1.82 10^6 M^–1 | 0.03 ± 0.10 10^6 M^–1 | 8.7 × 10^6 M^–1 | 87.0 | 0.1 × 10^6 M^–1 | 17.1 | > 50 | 1.8 | 1.4 | 2.4 | 2.1 | 12.2 | IC50 (HEK 293T cells; 72 h, read-out: IC50 at 72 h): 8.9 µM; G2/M phase arrest (G2) (HeLa cells [11]): 15.7%; apoptotic cells (Annexin V–FITC positive cells) (HeLa cells [12]): 35% |
| CN1CCN(c2ccc3nc(-c4ccc(N5C(=O)c6ccc7c8c(ccc(c68)C5=O)C(=O)N(c5ccc(-c6nc8ccc(N9CCN(C)CC9)cc8[nH]6)cc5)C7=O)cc4)[nH]c3c2)CC1 [BBZ-ARO, 2,7-Bis(4-(6-(4-methylpiperazin-1-yl)-1H-benzo[d]imidazol-2-yl)phenyl)benzo[lmn][3,8]phenanthroline-1,3,6,8(2H,7H)-tetraone] | 8.47 ± 0.65 × 10^6 M^-1 | 6.63 ± 2.39 × 10^6 M^-1 | 14 ± 0.5 | 16 ± 1.6 | 13 ± 1.4 | 15 ± 0.5 | 8.47 | 8.47 ± 0.65 10^6 M^–1 | 6.63 ± 2.39 10^6 M^–1 | 0.05 ± 0.65 10^6 M^–1 | 9.5 × 10^7 M^–1 | 158.3 | 0.6 × 10^6 M^–1 | 36.6 | 4.56 | 26.4 | 19.7 | 24.7 | 20.5 | 77.9 | Ka [13]: 0.05 ± 0.65 × 10^6 M^-1; affinity (ITC) (h-telo 22-mer quadruplex [5]; 22-mer quadruplex): 8.4 × 10^6 M^–1; binding affinity (ITC) (duplex DNA 26-mer [6]; duplex DNA): 5.0 × 10^4 M^–1; IC50 (HEK 293T cells; 72 h, read-out: IC50 at 72 h): 63.4 µM; sub-G1 phase accumulation (HeLa cells [11]; control 0.2%): 7.3%; G2/M phase arrest (G2) (HeLa cells [11]): 15.8%; apoptotic cells (Annexin V–FITC positive cells) (HeLa cells [12]): 74% |
| CN1CCN(c2ccc3nc(CN4C(=O)c5ccc6c7c(ccc(c57)C4=O)C(=O)N(Cc4nc5ccc(N7CCN(C)CC7)cc5[nH]4)C6=O)[nH]c3c2)CC1 [BBZ-AROCH2, 2,7-Bis((6-(4-methylpiperazin-1-yl)-1H-benzo[d]imidazol-2-yl)methyl)benzo[lmn]-[3,8]-phenanthroline-1,3,6,8(2H,7H)-tetraone] | 3.41 ± 0.22 × 10^6 M^-1 | 0.89 ± 0.11 × 10^6 M^-1 | 7 ± 0.7 | 9 ± 0.5 | 8 ± 0.4 | 10 ± 1.6 | 3.41 | 3.41 ± 0.22 10^6 M^–1 | 0.89 ± 0.11 10^6 M^–1 | 0.88 ± 0.63 10^6 M^–1 | 1.4 × 10^6 M^–1 | 3.5 | 0.4 × 10^6 M^–1 | 55.2 | > 50 | 79.5 | 74.8 | 92.7 | 86.5 | > 100 | Ka [13]: 0.88 ± 0.63 × 10^6 M^-1; IC50 (HEK 293T cells; 72 h, read-out: IC50 at 72 h): > 100 µM; G2/M phase arrest (G2) (HeLa cells [11]): 19.1%; apoptotic cells (Annexin V–FITC positive cells) (HeLa cells [12]): 40% |
